Converted amounts (≈) assume the structure as drawn. Like-named read-outs stand apart in the source and are kept apart here.
Columns and labels:
M. tuberculosis = assay type: cell-based, Mycobacterium tuberculosis; conditions: for time to kill Mtb completely (100%): 2× MIC: capuramycin 24.0 μg/mL; for time to kill Mtb completely (100%) / time to kill 50% of Mtb: UT-01320 3.0 μg/mL; for time to kill 50% of Mtb: 2× MIC: rifampicin 0.4, INH 1.0 (so in the source)
MurX = target: T1, MurX (Mycobacterium tuberculosis, UniProt P9WMW7); test: MurX enzyme inhibitory assay; assay type: biochemical, M. tuberculosis
T1 sequence (P9WMW7 1-359): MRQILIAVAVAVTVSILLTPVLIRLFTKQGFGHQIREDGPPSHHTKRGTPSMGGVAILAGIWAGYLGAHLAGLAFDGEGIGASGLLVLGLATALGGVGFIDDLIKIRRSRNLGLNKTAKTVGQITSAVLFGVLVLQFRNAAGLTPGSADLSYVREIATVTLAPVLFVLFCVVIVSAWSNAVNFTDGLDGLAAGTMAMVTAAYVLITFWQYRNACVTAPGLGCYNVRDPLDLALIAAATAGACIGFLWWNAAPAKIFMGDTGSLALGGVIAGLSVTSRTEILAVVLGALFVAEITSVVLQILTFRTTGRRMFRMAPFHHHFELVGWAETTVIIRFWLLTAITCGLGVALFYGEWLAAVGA

[1] = system: non-replicating M. tuberculosis H37Rv (pFCA-luxAB); test: microbe, parasite or virus in culture; assay type: cell-based; conditions: Mycobacterium tuberculosis, read-out: MIC μg/mL (LORA)
[2] = system: HepG2 human hepatoblastoma cells; test: Cytotoxicity assay; assay type: cell-based; conditions: HepG2, read-out: IC50 μg/mL HepG2 cells
M. tuberculosis H37Rv = test: MIC, microplate alamar blue assay; assay type: cell-based; conditions: Mycobacterium tuberculosis
E. coli RNA polymerase = E. coli RNA polymerase (Escherichia coli, UniProt P0A8T7+P0A8V2); test: RNA polymerase assay; assay type: biochemical
Mtb = test: Micro dilution broth checkerboard; assay type: cell-based, Mycobacterium tuberculosis
[3] = target: M. smegmatis RNA polymerase (Mycolicibacterium smegmatis, UniProt A0QS66+P60281); test: RNA polymerase assay; assay type: biochemical
M. smegmatis ATCC607 = test: MIC, broth dilution; assay type: cell-based, Mycobacterium smegmatis; conditions: M. smegmatis ATCC607, broth dilution method
[4] = system: electron transport systems; test: Inhibition of electron transport systems; assay type: cell-based
DNA gyrase = DNA gyrase (Escherichia coli, UniProt P0AES4+P0AES6); test: DNA topoisomerase II - DNA supercoiling assay; assay type: biochemical
S. aureus RNA polymerase = S. aureus RNA polymerase (Staphylococcus aureus, UniProt P47768+Q2G0N5); test: RNA polymerase assay; assay type: biochemical
E. faecium ATCC 349 = test: MIC, broth dilution; assay type: cell-based; conditions: Enterococcus faecium, ATCC349
P. aeruginosa ATCC 27853 = test: MIC, broth dilution; assay type: cell-based; conditions: Pseudomonas aeruginosa, ATCC27853
E. coli ATCC 25019 = test: MIC, broth dilution; assay type: cell-based; conditions: Escherichia coli, ATCC25019
[5] = target: Mtb serine/threonine kinase PknB (Mycobacterium tuberculosis, UniProt P9WI81); test: Ser/Thr protein kinase assay; assay type: biochemical, M. tuberculosis
Cytotoxicity assay = assay type: cell-based; conditions: monkey, Vero monkey kidney cells (ATCC CCL-81)
How it was run: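 Vero kidney cells grown in 96-well plates in ATCC-formulated Eagle's Minimum Essential Medium and exposed to test compound. Each plate includes reference drugs of known toxicity as controls. Cytopathic effect is read by MTT assay after incubation, and IC50 is reported.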

menaquinone biosynthesis = assay type: biochemical
[6] = target: T2, Mtb serine/threonine kinase PKnA (Mycobacterium tuberculosis, UniProt P9WI83); test: Ser/Thr protein kinase assay; assay type: biochemical, M. tuberculosis
T2 sequence (P9WI83 1-431): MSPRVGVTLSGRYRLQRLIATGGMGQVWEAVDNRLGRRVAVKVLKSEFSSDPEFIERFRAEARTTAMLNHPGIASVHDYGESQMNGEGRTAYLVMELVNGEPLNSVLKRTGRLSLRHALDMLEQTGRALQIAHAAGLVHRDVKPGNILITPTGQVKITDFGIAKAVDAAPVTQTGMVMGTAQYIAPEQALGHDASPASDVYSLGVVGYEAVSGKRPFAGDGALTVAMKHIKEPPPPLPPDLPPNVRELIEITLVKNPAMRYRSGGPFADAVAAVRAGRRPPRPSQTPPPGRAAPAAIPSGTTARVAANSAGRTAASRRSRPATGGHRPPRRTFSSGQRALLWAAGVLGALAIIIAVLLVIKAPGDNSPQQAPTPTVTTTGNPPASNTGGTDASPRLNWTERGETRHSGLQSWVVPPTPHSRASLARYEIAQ

[7] = target: bacterial RNA polymerases; test: RNA polymerase assays, enzyme not given; assay type: biochemical; conditions: read-out: IC50, bacterial RNA polymerases; abstract

Sequence of E. coli RNA polymerase (P0A8V2 whole entry): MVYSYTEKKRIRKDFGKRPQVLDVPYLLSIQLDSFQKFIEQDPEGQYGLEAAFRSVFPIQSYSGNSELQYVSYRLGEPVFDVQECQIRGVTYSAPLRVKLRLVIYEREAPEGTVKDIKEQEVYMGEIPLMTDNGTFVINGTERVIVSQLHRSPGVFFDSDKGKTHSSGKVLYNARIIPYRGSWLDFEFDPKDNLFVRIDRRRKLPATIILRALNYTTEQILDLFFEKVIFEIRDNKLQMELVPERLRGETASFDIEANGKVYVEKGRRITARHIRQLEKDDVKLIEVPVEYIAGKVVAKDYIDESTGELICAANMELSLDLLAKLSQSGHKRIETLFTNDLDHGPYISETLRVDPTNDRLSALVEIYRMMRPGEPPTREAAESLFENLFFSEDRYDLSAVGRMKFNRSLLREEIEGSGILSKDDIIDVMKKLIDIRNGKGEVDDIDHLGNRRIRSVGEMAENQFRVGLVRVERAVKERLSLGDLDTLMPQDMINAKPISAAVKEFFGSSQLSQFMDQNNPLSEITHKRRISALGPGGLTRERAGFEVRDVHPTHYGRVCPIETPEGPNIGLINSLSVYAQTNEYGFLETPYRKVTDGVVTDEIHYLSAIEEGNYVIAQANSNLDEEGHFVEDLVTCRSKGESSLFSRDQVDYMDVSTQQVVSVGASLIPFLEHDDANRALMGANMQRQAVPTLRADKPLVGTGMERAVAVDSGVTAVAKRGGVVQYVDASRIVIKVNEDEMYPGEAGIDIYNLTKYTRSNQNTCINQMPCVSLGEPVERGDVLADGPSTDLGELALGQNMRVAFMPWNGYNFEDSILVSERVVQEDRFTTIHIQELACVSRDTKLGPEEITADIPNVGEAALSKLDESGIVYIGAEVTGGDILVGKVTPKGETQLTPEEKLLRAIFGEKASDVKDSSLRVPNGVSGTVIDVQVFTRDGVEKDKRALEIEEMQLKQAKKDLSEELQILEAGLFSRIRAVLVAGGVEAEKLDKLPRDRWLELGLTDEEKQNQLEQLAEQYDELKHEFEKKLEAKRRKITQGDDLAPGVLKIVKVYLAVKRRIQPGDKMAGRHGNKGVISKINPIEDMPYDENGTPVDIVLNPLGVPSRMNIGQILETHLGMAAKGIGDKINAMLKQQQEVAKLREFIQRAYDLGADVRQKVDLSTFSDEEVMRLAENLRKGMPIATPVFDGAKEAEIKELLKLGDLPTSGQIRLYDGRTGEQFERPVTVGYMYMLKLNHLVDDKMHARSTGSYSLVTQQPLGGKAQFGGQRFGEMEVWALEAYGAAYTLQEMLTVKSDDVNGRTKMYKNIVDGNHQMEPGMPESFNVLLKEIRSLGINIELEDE
Sequence of E. coli RNA polymerase (P0A8T7 whole entry): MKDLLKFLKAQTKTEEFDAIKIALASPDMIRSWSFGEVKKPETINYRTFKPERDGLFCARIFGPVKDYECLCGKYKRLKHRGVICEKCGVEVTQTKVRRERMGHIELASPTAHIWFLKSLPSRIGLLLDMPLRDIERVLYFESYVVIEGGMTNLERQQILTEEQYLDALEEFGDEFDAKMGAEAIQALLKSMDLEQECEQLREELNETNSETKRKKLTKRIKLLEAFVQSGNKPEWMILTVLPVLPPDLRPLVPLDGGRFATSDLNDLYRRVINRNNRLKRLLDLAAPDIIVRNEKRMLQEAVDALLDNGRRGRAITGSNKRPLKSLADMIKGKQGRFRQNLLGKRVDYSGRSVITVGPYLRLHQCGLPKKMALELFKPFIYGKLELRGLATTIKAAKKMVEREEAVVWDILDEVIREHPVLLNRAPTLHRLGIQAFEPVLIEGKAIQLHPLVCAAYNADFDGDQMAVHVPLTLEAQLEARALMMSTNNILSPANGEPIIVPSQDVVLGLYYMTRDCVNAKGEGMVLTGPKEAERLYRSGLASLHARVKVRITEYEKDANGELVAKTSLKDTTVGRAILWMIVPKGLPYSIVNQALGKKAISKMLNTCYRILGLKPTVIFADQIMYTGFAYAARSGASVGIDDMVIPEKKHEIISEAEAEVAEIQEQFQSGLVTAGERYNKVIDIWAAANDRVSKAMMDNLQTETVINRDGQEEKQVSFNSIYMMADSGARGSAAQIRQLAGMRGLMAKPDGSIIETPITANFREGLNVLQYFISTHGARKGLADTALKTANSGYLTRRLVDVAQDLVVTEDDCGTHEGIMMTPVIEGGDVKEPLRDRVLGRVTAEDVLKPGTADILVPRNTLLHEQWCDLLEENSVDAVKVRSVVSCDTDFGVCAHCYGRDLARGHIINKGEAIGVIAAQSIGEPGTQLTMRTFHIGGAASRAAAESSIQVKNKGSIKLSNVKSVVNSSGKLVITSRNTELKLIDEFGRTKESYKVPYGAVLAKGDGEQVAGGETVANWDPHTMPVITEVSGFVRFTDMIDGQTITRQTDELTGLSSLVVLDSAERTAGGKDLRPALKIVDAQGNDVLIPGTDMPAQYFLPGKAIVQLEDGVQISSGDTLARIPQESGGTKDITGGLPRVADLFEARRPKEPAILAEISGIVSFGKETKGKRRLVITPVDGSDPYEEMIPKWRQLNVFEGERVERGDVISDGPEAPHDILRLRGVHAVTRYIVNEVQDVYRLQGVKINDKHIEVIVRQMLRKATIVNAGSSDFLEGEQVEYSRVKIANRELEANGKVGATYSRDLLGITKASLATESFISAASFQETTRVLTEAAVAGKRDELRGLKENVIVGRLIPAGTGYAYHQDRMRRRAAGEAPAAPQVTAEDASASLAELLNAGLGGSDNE
Sequence of E. coli RNA polymerase (P0A7Z4 whole entry partner): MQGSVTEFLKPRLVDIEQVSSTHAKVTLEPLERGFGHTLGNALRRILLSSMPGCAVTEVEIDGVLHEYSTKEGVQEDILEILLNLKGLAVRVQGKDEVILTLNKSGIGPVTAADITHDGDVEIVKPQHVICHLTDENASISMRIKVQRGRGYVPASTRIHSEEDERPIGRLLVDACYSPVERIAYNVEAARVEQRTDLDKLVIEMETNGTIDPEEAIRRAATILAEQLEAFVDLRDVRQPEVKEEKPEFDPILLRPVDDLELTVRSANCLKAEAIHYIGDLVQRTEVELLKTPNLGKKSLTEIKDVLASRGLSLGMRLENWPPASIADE
Sequence of E. coli RNA polymerase (P0A800 whole entry partner): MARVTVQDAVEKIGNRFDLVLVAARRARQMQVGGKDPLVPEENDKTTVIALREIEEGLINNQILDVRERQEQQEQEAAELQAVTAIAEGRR
Sequence of DNA gyrase (P0AES4 whole entry, one chain of several): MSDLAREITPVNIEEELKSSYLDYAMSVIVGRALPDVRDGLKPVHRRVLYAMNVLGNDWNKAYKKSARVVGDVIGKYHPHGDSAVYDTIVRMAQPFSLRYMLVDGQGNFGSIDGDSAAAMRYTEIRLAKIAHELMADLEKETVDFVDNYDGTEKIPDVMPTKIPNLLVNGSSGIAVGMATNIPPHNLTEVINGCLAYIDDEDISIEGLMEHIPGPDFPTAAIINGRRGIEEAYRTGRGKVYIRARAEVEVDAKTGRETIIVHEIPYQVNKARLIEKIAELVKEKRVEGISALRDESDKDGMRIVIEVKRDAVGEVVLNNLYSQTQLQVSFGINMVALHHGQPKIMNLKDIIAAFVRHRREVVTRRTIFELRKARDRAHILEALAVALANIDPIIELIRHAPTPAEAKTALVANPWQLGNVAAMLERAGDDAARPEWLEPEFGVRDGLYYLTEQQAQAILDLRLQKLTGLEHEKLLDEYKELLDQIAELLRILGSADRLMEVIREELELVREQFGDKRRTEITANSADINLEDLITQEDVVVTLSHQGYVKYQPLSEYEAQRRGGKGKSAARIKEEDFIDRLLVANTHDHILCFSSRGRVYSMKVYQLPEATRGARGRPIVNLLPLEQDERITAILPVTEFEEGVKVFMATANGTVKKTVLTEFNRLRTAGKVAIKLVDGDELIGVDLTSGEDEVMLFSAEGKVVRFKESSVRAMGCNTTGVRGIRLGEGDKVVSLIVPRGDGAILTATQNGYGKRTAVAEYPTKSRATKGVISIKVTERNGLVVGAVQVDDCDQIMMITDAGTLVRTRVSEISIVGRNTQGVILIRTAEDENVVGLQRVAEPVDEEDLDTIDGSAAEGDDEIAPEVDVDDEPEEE
Sequence of Mtb serine/threonine kinase PknB (P9WI81 whole entry): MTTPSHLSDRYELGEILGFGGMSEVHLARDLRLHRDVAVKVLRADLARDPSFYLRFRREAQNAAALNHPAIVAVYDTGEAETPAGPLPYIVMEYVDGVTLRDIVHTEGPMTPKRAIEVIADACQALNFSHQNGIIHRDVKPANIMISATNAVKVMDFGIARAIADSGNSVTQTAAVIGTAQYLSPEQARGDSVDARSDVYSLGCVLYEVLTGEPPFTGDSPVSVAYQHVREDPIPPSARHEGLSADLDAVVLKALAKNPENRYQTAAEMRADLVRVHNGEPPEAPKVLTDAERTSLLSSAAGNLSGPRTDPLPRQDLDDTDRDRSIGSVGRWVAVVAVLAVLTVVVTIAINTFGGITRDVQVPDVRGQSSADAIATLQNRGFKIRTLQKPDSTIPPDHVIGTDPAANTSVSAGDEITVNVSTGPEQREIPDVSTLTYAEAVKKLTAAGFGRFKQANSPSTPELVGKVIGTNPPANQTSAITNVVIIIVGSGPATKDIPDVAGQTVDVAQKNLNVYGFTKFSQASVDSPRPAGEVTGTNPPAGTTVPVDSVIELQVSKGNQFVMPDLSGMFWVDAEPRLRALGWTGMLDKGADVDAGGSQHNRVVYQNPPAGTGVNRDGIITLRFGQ

SMILES | time to kill Mtb completely (100%) (M. tuberculosis) [days] | IC50 (MurX) [nM] | MIC [1] [µg/mL] | IC50 [2] [µg/mL] | MIC (M. tuberculosis H37Rv; read-out: MIC μg/mL (MABA)) [µg/mL] | MIC (M. tuberculosis H37Rv) [µg/mL] | time to kill 50% of Mtb (M. tuberculosis) | IC50 (E. coli RNA polymerase) [nM] | further results
COC1C(O)C(n2ccc(=O)[nH]c2=O)OC1C(OC1OC(C(=O)NC2CCCCNC2=O)=CC(O)C1O)C(N)=O (stereo not drawn) [Capuramycin (1), 6-{Carbamoyl-[5-(2,4-dioxo-3,4-dihydro-2H-pyrimidin-1-yl)-4-hydroxy-3-methoxy-tetrahydro-furan-2-yl]-methoxy}-4,5-dihydroxy-5,6-dihydro-4H-pyran-2-carboxylic acid (2-oxo-azepan-3-yl)-amide] | 2 | 127 | > 100 | > 400 |  |  |  |  | log10 CFU/mL reduction (M. tuberculosis; in 1 day, 24.0 μg/mL (2× MIC)): ≥ 3.0 log10 CFU/mL
CC[C@@H](CO)NCCN[C@@H](CC)CO [Ethambutol (EMB), Ethambutol] |  |  | > 100 | > 400 | 0.78 (≈ 3.82 µM) |  |  |  | 
NNC(=O)c1ccncc1 [Isoniazid (INH), Isoniazid] |  |  | > 100 | > 400 | 0.04 to 0.1 (≈ 0.292 to 0.729 µM) | 0.04 to 0.1 (≈ 0.292 to 0.729 µM) |  |  | 
CO[C@H]1/C=C/O[C@@]2(C)Oc3c(C)c(O)c4c(O)c(c(/C=N/N5CCN(C)CC5)c(O)c4c3C2=O)NC(=O)/C(C)=C\C=C\[C@H](C)[C@H](O)[C@@H](C)[C@@H](O)[C@@H](C)[C@H](OC(C)=O)[C@@H]1C [Rifampicin (RFP), Rifampicin] |  |  |  | > 400 | 0.2 (≈ 0.243 µM) | 0.2 (≈ 0.243 µM) | over 7 days | 120 | 
COC1C(O)C(n2ccc(=O)[nH]c2=O)OC1C(OC1OC(C(=O)Nc2ccc(F)c(F)c2)=CC(O)C1O)C(N)=O (stereo not drawn) [SQ 641 (2), 6-{Carbamoyl-[5-(2,4-dioxo-3,4-dihydro-2H-pyrimidin-1-yl)-4-hydroxy-3-methoxy-tetrahydro-furan-2-yl]-methoxy}-4,5-dihydroxy-5,6-dihydro-4H-pyran-2-carboxylic acid (3,4-difluoro-phenyl)-amide] |  | 98 | > 100 | > 400 |  |  |  |  | MIC (μg/mL) CA and CB (concentration in combination) (Mtb; pair SQ 641 0.10 + UT-01320 0.08): 0.10 µg/mL; MIC (μg/mL) CA and CB (concentration in combination) (Mtb; pair SQ 641 0.10 + UT-01320 0.16): 0.10 µg/mL; MIC (μg/mL) CA and CB (concentration in combination) (Mtb; pair SQ 641 0.10 + UT-01320 0.32): 0.10 µg/mL; MIC (μg/mL) CA and CB (concentration in combination) (Mtb; pair SQ 641 0.10 + UT-01320 0.645): 0.10 µg/mL; MIC (μg/mL) CA and CB (concentration in combination) (Mtb; pair SQ 641 0.10 + UT-01320 1.29): 0.10 µg/mL
COC1C(C(OC2OC(C(=O)NC3CCCCNC3=O)=CC(O)C2O)C(N)=O)OC(n2ccc(=O)[nH]c2=O)C1OC (stereo not drawn) [UT-01320 (3), 6-{Carbamoyl-[5-(2,4-dioxo-3,4-dihydro-2H-pyrimidin-1-yl)-3,4-dimethoxy-tetrahydro-furan-2-yl]-methoxy}-4,5-dihydroxy-5,6-dihydro-4H-pyran-2-carboxylic acid (2-oxo-azepan-3-yl)-amide] | ≤ 5 | > 100000 | 2.58 (≈ 4.42 µM) | > 400 |  | 1.5 (≈ 2.57 µM) | ≤ 3 days | 100 to 150 | time to kill 100% of Mtb (M. tuberculosis; 4× MIC: UT-01320 6.0 μg/mL): ≤ 3 days; IC50 [3]: 100 to 150 nM; MIC (M. smegmatis ATCC607): >200 µg/mL; inhibition of electron transport systems [4]: did not inhibit; inhibition of DNA gyrase (DNA gyrase): did not inhibit; MurX enzyme inhibitory activity (MurX): did not interfere with MurX; MurX enzyme inhibitory activity (MurX; listed as 3): did not exhibit MurX enzyme inhibitory activity even at high concentrations; IC50 (S. aureus RNA polymerase): 100 to 150 nM; MIC (E. faecium ATCC 349): > 200 µg/mL; MIC (P. aeruginosa ATCC 27853): > 200 µg/mL; MIC (E. coli ATCC 25019): > 200 µg/mL; inhibition of Mtb serine/threonine kinase PknB [5]: did not inhibit; IC50 (Cytotoxicity assay): > 400 µg/mL; inhibition of menaquinone biosynthesis (menaquinone biosynthesis): did not inhibit; inhibition of Mtb serine/threonine kinase PKnA [6]: did not inhibit; IC50 [7]: 100 to 150 nM

— publication PMC4382465 (The Journal of antibiotics, 2014)
